The values that follow come from ChEMBL document CHEMBL4004796, “Exploring the Bioactive Terpenoid Content of an Algerian Plant of the Genus Pulicaria: The ent-Series of Asteriscunolides” (J Nat Prod, 2017).

What all share (assay type): functional
A short description of test [1]: Antiinflammatory activity assessed as inhibition of heat-induced albumin denaturation at 10 uM after 20 mins by spectrophotometric method relative to control. The procedure, abridged: (§1)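 Bovine albumin fraction as a 1% aqueous solution, with test agent at 0.5−10 μM, adjusted to pH 6.3 with 1 N HCl. Incubated 20 min at 37 °C, then heated 20 min at 51 °C. After cooling, turbidity read at 660 nm. % inhibition = [(A0 − A1)/A0] × 100 versus control absorbance. Diclofenac sodium as reference.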

Test [2] can be described thus: Antiinflammatory activity assessed as inhibition of heat-induced albumin denaturation at 5 uM after 20 mins by spectrophotometric method relative to control. The procedure, abridged: as §1
A short description of test [3]: Antiinflammatory activity assessed as inhibition of heat-induced albumin denaturation at 0.5 uM after 20 mins by spectrophotometric method relative to control. The gist of the method:
as §1

Test [4] can be described thus: Antiinflammatory activity assessed as inhibition of heat-induced albumin denaturation at 1 uM after 20 mins by spectrophotometric method relative to control. The procedure, abridged:
as §1

Test [5] is described as follows: Antiinflammatory activity assessed as inhibition of heat-induced albumin denaturation after 20 mins by spectrophotometric method. The procedure, abridged: as §1
Test [6] relates to Rattus norvegicus. Briefly: Antiinflammatory activity in Wistar rat assessed as inhibition of carrageenan-induced paw edema at 10 mg/kg, po preincubated for 1 hr followed by carrageenan challenge measured at 3 hrs by plethysmometer relative to control. The gist of the method:
(§2)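 Adult male albino Wistar animals, 25−30 g, in groups of five, 25 ± 2 °C, 12 h light/dark. Oral dosing, with PBS vehicle for controls. One hour later, 0.1 mL of 1% carrageenan was injected subplantar into the left hind paw. Paw volume was read by plethysmometer at 1, 2, 3 and 4 h relative to pre-injection. % inhibition = [(D0 − Dt)/D0] × 100 versus control group mean at each time. Mean ± SD, n = 5, Student's test.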
Background: The carrageenan paw model is a standard test of acute inflammation.

Test [7] deals with Rattus norvegicus. Briefly: Antiinflammatory activity in Wistar rat assessed as inhibition of carrageenan-induced paw edema at 10 mg/kg, po preincubated for 1 hr followed by carrageenan challenge measured at 1 hr by plethysmometer relative to control. The procedure, abridged: as §2
In test [8] the test system is Rattus norvegicus. As to the kind of experiment: Antiinflammatory activity in Wistar rat assessed as inhibition of carrageenan-induced paw edema at 10 mg/kg, po preincubated for 1 hr followed by carrageenan challenge measured at 4 hrs by plethysmometer relative to control. The gist of the method: as §2
For test [9], the system named is Rattus norvegicus. Briefly: Antiinflammatory activity in Wistar rat assessed as inhibition of carrageenan-induced paw edema at 10 mg/kg, po preincubated for 1 hr followed by carrageenan challenge measured at 2 hrs by plethysmometer relative to control. The procedure, abridged: as §2

By inhibition is commonly meant the percentage by which the read-out fell short of the control. Broadly, the IC50 is the concentration at which inhibition is half-maximal. What is called inhibition in vivo is the change of the read-out against control, counted positive when it falls.

Regarding `C/C1=C/CCC2=C[C@@H](OC2=O)C(C)(C)/C=C\C1=O`, the inhibition in test [1] was determined as 44.4%; in test [2], 32.9%; in test [3] it was 15.5%; in [4], 22.6%. In [5], the IC50 worked out at 23.8 µM.

Turning to `COC(=O)/C1=C\CC(C)(C)/C=C/C(=O)C(C)CCC1` (single isomer, unassigned; (-)), the figures for the inhibition in [2], in [3] and in [4] were 24.6%, 8.73% and 16.7%, respectively. Also, the concentration for half-maximal inhibition (IC50) in [5] was determined as 220 µM.

In the case of `O=C(O)Cc1ccccc1Nc1c(Cl)cccc1Cl` [DICLOFENAC SODIUM], the inhibition in vivo at 10 mg/kg worked out at 73.7% with Rattus norvegicus [6], 64.9% in the test on Rattus norvegicus [7], 78.6% with Rattus norvegicus [8] and 71.5% in the test with Rattus norvegicus [9]. The inhibition in test [1] stood at 70.2%; in test [2], 41.7%; in [3], 22.6%; in test [4] it was 31.8%. Further, the 50% inhibitory concentration (IC50) in test [5] is 4.14 µM.
